Activity calls are given as the source filed them. The rule behind the calls is not given here.
Test system: dengue virus type 2
Experiment: Antiviral activity against DENV2 16681 infected in human Huh-7 cells at 5 uM after 3 days by luciferase reporter gene assay
Format: functional
Details: Dengue virus, 16681, Huh-7, 72 h

Compound | inhibition at 5 µM [%]
COc1ccc(-c2cc3cc(OC)ccc3nc2C(O)c2ccccc2)cc1 (stereo unspecified) | 38
COc1ccc(-c2cc3ccccc3nc2C(=O)c2ccccc2)cc1 | 3.12
NC(=O)c1ncn([C@@H]2O[C@H](CO)[C@@H](O)[C@H]2O)n1 [RIBAVIRIN] | 32
OC(c1ccccc1)c1nc2ccc(F)cc2cc1-c1ccc(F)cc1 (stereo unspecified) | 22.2
O=C(c1ccc(O)cc1)c1nc2ccccc2cc1-c1ccc(O)cc1 | 38.7

Test system: dengue virus type 2
Experiment: Antiviral activity against DENV2 16681 infected in human Huh-7 cells at 20 uM after 3 days by luciferase reporter gene assay
Format: functional
Details: Dengue virus, 16681, Huh-7, 72 h

Compound | inhibition at 20 µM [%]
COc1ccc(-c2cc3cc(OC)ccc3nc2C(O)c2ccccc2)cc1 (stereo unspecified) | 61.2
COc1ccc(-c2cc3ccccc3nc2C(=O)c2ccccc2)cc1 | 6.93
NC(=O)c1ncn([C@@H]2O[C@H](CO)[C@@H](O)[C@H]2O)n1 [RIBAVIRIN] | 67.5
OC(c1ccccc1)c1nc2ccc(F)cc2cc1-c1ccc(F)cc1 (stereo unspecified) | 23.1
O=C(c1ccc(O)cc1)c1nc2ccccc2cc1-c1ccc(O)cc1 | 62.1

Test system: not listed separately
Experiment: Cytotoxicity against human HuH7 cells assessed as cell viability at 20 uM after 3 days by XTT assay
Format: cell-based, Huh-7
Details: read-out: Activity

Compound | viability at 72 h, 20 µM [%]
O=C(c1ccc(O)cc1)c1nc2ccccc2cc1-c1ccc(OCCN2CCCCC2)cc1 | 77.5
O=C(c1ccc(OCCN2CCCCC2)cc1)c1nc2ccccc2cc1-c1ccc(OCCN2CCCCC2)cc1 | 18.4
CN(C)CCCOc1ccc(-c2cc3ccccc3nc2C(=O)c2ccc(O)cc2)cc1 | 80.4
COc1ccc(-c2cc3ccccc3nc2C(=O)c2cc(OC)c(OC)c(OC)c2)cc1 | 74.1
O=C(c1ccc(OCCN2CCCC2)cc1)c1nc2ccccc2cc1-c1ccc(OCCN2CCCC2)cc1 | 15.5
COc1ccc(-c2cc3cc(OC)ccc3nc2C(O)c2ccccc2)cc1 (stereo unspecified) | 87.7
O=C(c1ccc(O)cc1)c1nc2ccccc2cc1-c1ccc(OCCN2CCCC2)cc1 | 91
CN(C)CCCOc1ccc(C(=O)c2nc3ccccc3cc2-c2ccc(OCCCN(C)C)cc2)cc1 | 17.6
COc1ccc(-c2cc3ccccc3nc2C(=O)c2ccccc2)cc1 | 93.1
NC(=O)c1ncn([C@@H]2O[C@H](CO)[C@@H](O)[C@H]2O)n1 [RIBAVIRIN] | 71.4
OC(c1ccccc1)c1nc2ccc(F)cc2cc1-c1ccc(F)cc1 (stereo unspecified) | 129
O=C(c1ccc(O)cc1)c1nc2ccccc2cc1-c1ccc(O)cc1 | 90.3

Test system: not listed separately
Experiment: Cytotoxicity against human HuH7 cells assessed as cell viability at 100 uM after 3 days by XTT assay
Format: cell-based, Huh-7
Details: read-out: Activity

Compound | viability at 72 h, 100 µM [%]
O=C(c1ccc(O)cc1)c1nc2ccccc2cc1-c1ccc(OCCN2CCCCC2)cc1 | 19.5
O=C(c1ccc(OCCN2CCCCC2)cc1)c1nc2ccccc2cc1-c1ccc(OCCN2CCCCC2)cc1 | 15.8
CN(C)CCCOc1ccc(-c2cc3ccccc3nc2C(=O)c2ccc(O)cc2)cc1 | 16.8
COc1ccc(-c2cc3ccccc3nc2C(=O)c2cc(OC)c(OC)c(OC)c2)cc1 | 35.1
O=C(c1ccc(OCCN2CCCC2)cc1)c1nc2ccccc2cc1-c1ccc(OCCN2CCCC2)cc1 | 16.6
COc1ccc(-c2cc3cc(OC)ccc3nc2C(O)c2ccccc2)cc1 (stereo unspecified) | 26
O=C(c1ccc(O)cc1)c1nc2ccccc2cc1-c1ccc(OCCN2CCCC2)cc1 | 18.1
CN(C)CCCOc1ccc(C(=O)c2nc3ccccc3cc2-c2ccc(OCCCN(C)C)cc2)cc1 | 19.2
COc1ccc(-c2cc3ccccc3nc2C(=O)c2ccccc2)cc1 | 87.8
NC(=O)c1ncn([C@@H]2O[C@H](CO)[C@@H](O)[C@H]2O)n1 [RIBAVIRIN] | 26.8
OC(c1ccccc1)c1nc2ccc(F)cc2cc1-c1ccc(F)cc1 (stereo unspecified) | 92.3
O=C(c1ccc(O)cc1)c1nc2ccccc2cc1-c1ccc(O)cc1 | 65.1

Test system: dengue virus type 2
Experiment: Antiviral activity against DENV2 16681 infected in human Huh-7 cells after 3 days by luciferase reporter gene assay
Format: functional, organism-based
Details: Dengue virus, 16681, Huh-7, 72 h

Compound | IC50 [µM]
COc1ccc(-c2cc3cc(OC)ccc3nc2C(O)c2ccccc2)cc1 (stereo unspecified) | 14.1
NC(=O)c1ncn([C@@H]2O[C@H](CO)[C@@H](O)[C@H]2O)n1 [RIBAVIRIN] | 12.6
O=C(c1ccc(O)cc1)c1nc2ccccc2cc1-c1ccc(O)cc1 | 13.2

Test system: not listed separately
Experiment: Cytotoxicity against human HuH7 cells assessed as cell viability after 3 days by XTT assay
Format: cell-based, Huh-7
Details: not given

Compound | CC50 at 72 h [µM]
COc1ccc(-c2cc3cc(OC)ccc3nc2C(O)c2ccccc2)cc1 (stereo unspecified) | 68.9
NC(=O)c1ncn([C@@H]2O[C@H](CO)[C@@H](O)[C@H]2O)n1 [RIBAVIRIN] | 56.3
O=C(c1ccc(O)cc1)c1nc2ccccc2cc1-c1ccc(O)cc1 | > 100

Test system: not listed separately
Experiment: Selectivity index, ratio of CC50 for human HuH7 cells to IC50 for DENV2 16681
Format: functional, Huh-7
Details: not given

Compound | Ratio CC50/IC50
COc1ccc(-c2cc3cc(OC)ccc3nc2C(O)c2ccccc2)cc1 (stereo unspecified) | 4.87
NC(=O)c1ncn([C@@H]2O[C@H](CO)[C@@H](O)[C@H]2O)n1 [RIBAVIRIN] | 4.47
O=C(c1ccc(O)cc1)c1nc2ccccc2cc1-c1ccc(O)cc1 | >7.6

Test system: A549
Experiment: Antiproliferative activity against human A549 cells after 3 days by XTT assay
Format: functional, cell-based
Details: A549, 72 h

Compound | IC50 [µM]
O=C(c1ccc(O)cc1)c1nc2ccccc2cc1-c1ccc(OCCN2CCCCC2)cc1 | > 10
O=C(c1ccc(OCCN2CCCCC2)cc1)c1nc2ccccc2cc1-c1ccc(OCCN2CCCCC2)cc1 | 6.53
CN(C)CCCOc1ccc(-c2cc3ccccc3nc2C(=O)c2ccc(O)cc2)cc1 | > 10
COc1ccc(-c2cc3ccccc3nc2C(=O)c2cc(OC)c(OC)c(OC)c2)cc1 | > 10
O=C(c1ccc(OCCN2CCCC2)cc1)c1nc2ccccc2cc1-c1ccc(OCCN2CCCC2)cc1 | 7.38
O=C(c1ccc(O)cc1)c1nc2ccccc2cc1-c1ccc(OCCN2CCCC2)cc1 | > 10
CN(C)CCCOc1ccc(C(=O)c2nc3ccccc3cc2-c2ccc(OCCCN(C)C)cc2)cc1 | 6.35

Test system: not listed separately
Experiment: Antiproliferative activity against human H1299 cells after 3 days by XTT assay
Format: functional, cell-based
Details: NCI-H1299, 72 h

Compound | IC50 [µM]
O=C(c1ccc(O)cc1)c1nc2ccccc2cc1-c1ccc(OCCN2CCCCC2)cc1 | > 10
O=C(c1ccc(OCCN2CCCCC2)cc1)c1nc2ccccc2cc1-c1ccc(OCCN2CCCCC2)cc1 | 6.18
CN(C)CCCOc1ccc(-c2cc3ccccc3nc2C(=O)c2ccc(O)cc2)cc1 | > 10
COc1ccc(-c2cc3ccccc3nc2C(=O)c2cc(OC)c(OC)c(OC)c2)cc1 | > 10
O=C(c1ccc(OCCN2CCCC2)cc1)c1nc2ccccc2cc1-c1ccc(OCCN2CCCC2)cc1 | 5.68
O=C(c1ccc(O)cc1)c1nc2ccccc2cc1-c1ccc(OCCN2CCCC2)cc1 | > 10
CN(C)CCCOc1ccc(C(=O)c2nc3ccccc3cc2-c2ccc(OCCCN(C)C)cc2)cc1 | 4.98

Test system: MDA-MB-231
Experiment: Antiproliferative activity against human MDA-MB-231 cells after 3 days by XTT assay
Format: functional, cell-based
Details: MDA-MB-231, 72 h

Compound | IC50 [µM]
O=C(c1ccc(O)cc1)c1nc2ccccc2cc1-c1ccc(OCCN2CCCCC2)cc1 | > 10
O=C(c1ccc(OCCN2CCCCC2)cc1)c1nc2ccccc2cc1-c1ccc(OCCN2CCCCC2)cc1 | 7.99
CC[C@@]1(O)C(=O)OCc2c1cc1n(c2=O)Cc2cc3c(CN(C)C)c(O)ccc3nc2-1 [TOPOTECAN] | < 0.1
CN(C)CCCOc1ccc(-c2cc3ccccc3nc2C(=O)c2ccc(O)cc2)cc1 | > 10
COc1ccc(-c2cc3ccccc3nc2C(=O)c2cc(OC)c(OC)c(OC)c2)cc1 | > 10
O=C(c1ccc(OCCN2CCCC2)cc1)c1nc2ccccc2cc1-c1ccc(OCCN2CCCC2)cc1 | 8.42
O=C(c1ccc(O)cc1)c1nc2ccccc2cc1-c1ccc(OCCN2CCCC2)cc1 | > 10
CN(C)CCCOc1ccc(C(=O)c2nc3ccccc3cc2-c2ccc(OCCCN(C)C)cc2)cc1 | 7.14

Test system: MCF7
Experiment: Antiproliferative activity against human MCF7 cells after 3 days by XTT assay
Format: functional, cell-based
Details: MCF7, 72 h

Compound | IC50 [µM]
O=C(c1ccc(O)cc1)c1nc2ccccc2cc1-c1ccc(OCCN2CCCCC2)cc1 | > 10
O=C(c1ccc(OCCN2CCCCC2)cc1)c1nc2ccccc2cc1-c1ccc(OCCN2CCCCC2)cc1 | 4.66
CN(C)CCCOc1ccc(-c2cc3ccccc3nc2C(=O)c2ccc(O)cc2)cc1 | > 10
COc1ccc(-c2cc3ccccc3nc2C(=O)c2cc(OC)c(OC)c(OC)c2)cc1 | > 10
O=C(c1ccc(OCCN2CCCC2)cc1)c1nc2ccccc2cc1-c1ccc(OCCN2CCCC2)cc1 | 4.59
O=C(c1ccc(O)cc1)c1nc2ccccc2cc1-c1ccc(OCCN2CCCC2)cc1 | > 10
CN(C)CCCOc1ccc(C(=O)c2nc3ccccc3cc2-c2ccc(OCCCN(C)C)cc2)cc1 | 4.47

Test system: not listed separately
Experiment: Antiproliferative activity against human HuH7 cells after 3 days by XTT assay
Format: functional, cell-based
Details: Huh-7, 72 h

Compound | IC50 [µM]
O=C(c1ccc(O)cc1)c1nc2ccccc2cc1-c1ccc(OCCN2CCCCC2)cc1 | > 10
O=C(c1ccc(OCCN2CCCCC2)cc1)c1nc2ccccc2cc1-c1ccc(OCCN2CCCCC2)cc1 | 6.59
CC[C@@]1(O)C(=O)OCc2c1cc1n(c2=O)Cc2cc3c(CN(C)C)c(O)ccc3nc2-1 [TOPOTECAN] | 8.61
CN(C)CCCOc1ccc(-c2cc3ccccc3nc2C(=O)c2ccc(O)cc2)cc1 | > 10
COc1ccc(-c2cc3ccccc3nc2C(=O)c2cc(OC)c(OC)c(OC)c2)cc1 | > 10
O=C(c1ccc(OCCN2CCCC2)cc1)c1nc2ccccc2cc1-c1ccc(OCCN2CCCC2)cc1 | 8.68
O=C(c1ccc(O)cc1)c1nc2ccccc2cc1-c1ccc(OCCN2CCCC2)cc1 | > 10
CN(C)CCCOc1ccc(C(=O)c2nc3ccccc3cc2-c2ccc(OCCCN(C)C)cc2)cc1 | 6.44

Test system: dengue virus type 2
Experiment: Antiviral activity against DENV2 16681 infected in human Huh-7 cells assessed as reduction of viral NS2B protein expression at 5 to 20 uM after 3 days by Western blot analysis
Format: functional, organism-based
Details: not given
Summary of the method: (§1)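 Huh-7-DV-Fluc cells exposed 3 days to compound at 5 and 20 µM, or 5–40 µM for dose series, 0.1% DMSO mock; lysates immunoblotted with rabbit polyclonal anti-NS2B (1:3000), GAPDH (1:10000) as loading control.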

Compound | Activity
COc1ccc(-c2cc3cc(OC)ccc3nc2C(O)c2ccccc2)cc1 (stereo unspecified) | Active
O=C(c1ccc(O)cc1)c1nc2ccccc2cc1-c1ccc(O)cc1 | Active

Test system: dengue virus type 2
Experiment: Antiviral activity against DENV2 16681 infected in human Huh-7 cells assessed as reduction of viral NS5 mRNA expression at 5 to 20 uM after 3 days by RT-PCR analysis
Format: functional, organism-based
Details: not given
Summary of the method: (§2)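 Huh-7-DV-Fluc cells treated 3 days with compound at 5 and 20 µM (dose series 5–40 µM), 0.1% DMSO mock; total RNA extracted, DENV2 RNA quantified by RT-qPCR normalized to cellular GAPDH mRNA; mean ± SD of triplicate experiments.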

Compound | Activity
COc1ccc(-c2cc3cc(OC)ccc3nc2C(O)c2ccccc2)cc1 (stereo unspecified) | Active
O=C(c1ccc(O)cc1)c1nc2ccccc2cc1-c1ccc(O)cc1 | Active

Test system: dengue virus type 2
Experiment: Antiviral activity against DENV2 16681 infected in human Huh-7 cells assessed as reduction of viral NS2B protein expression after 3 days by Western blot analysis
Format: functional, organism-based
Details: not given
Summary of the method: as §1

Compound | Activity
O=C(c1ccc(O)cc1)c1nc2ccccc2cc1-c1ccc(O)cc1 | Dose-dependent effect

Test system: dengue virus type 2
Experiment: Antiviral activity against DENV2 16681 infected in human Huh-7 cells assessed as reduction of viral NS5 mRNA expression after 3 days by RT-PCR analysis
Format: functional, organism-based
Details: not given
Summary of the method: as §2

Compound | Activity
O=C(c1ccc(O)cc1)c1nc2ccccc2cc1-c1ccc(O)cc1 | Dose-dependent effect

Source: ChEMBL document CHEMBL3232713, “Synthesis, antiproliferative and anti-dengue virus evaluations of 2-aroyl-3-arylquinoline derivatives” (Eur J Med Chem, 2014)
